This is an account of results in ChEMBL document CHEMBL2331369, “Transport by OATP1B1 and OATP1B3 enhances the cytotoxicity of epigallocatechin 3-O-gallate and several quercetin derivatives” (J Nat Prod, 2013).

The structures appear in SMILES notation. Activity calls are given as the source filed them. No cut-off for these calls is given here.

In data set [1] the test system is CHO. The experiment in a line: Cytotoxicity against wild type CHO cells after 48 hrs by […] CellTiter-Glo assay. It is filed as cell-based, Cricetulus griseus. As to conditions: for Activity: chinese hamster, cho; for IC50: Cricetulus griseus, CHO. The method in brief: (§1)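 Seeded at 1600 cells/well, 24 h culture, then 5 mM sodium butyrate induction for 24 h. Cells then exposed to a range of compound concentrations for 48 h in medium with 10% FBS. CellTiter-Glo readout, expressed as percent of DMSO control. IC50 from at least three independent experiments, mean ± SEM.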
On the technique in general: ATP-based viability assays read luminescence as a measure of living cells.

For data set [2], the system named is CHO. The experiment in a line: Cell cycle arrest in CHO cells expressing OATP1B3 haplotype 1 assessed as accumulation at G0/G1 phase at 10 uM after 48 hrs using propidium iodide staining by flow cytometry. As to conditions: Cricetulus griseus.
Data set [3] has as its system CHO. The experiment in a line: Inhibition of OATP1B1*1b (unknown origin) expressed in CHO cells assessed as reduction of [3H]estradiol 17beta-glucuronide at 50 uM after 20 seconds. Format: cell-based. As to conditions: Homo sapiens. The method, boiled down: (§2)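 Uptake in stably transfected CHO cells grown with 10% FBS. Test compound at 50 μM with 1% DMSO as control. Substrates 0.1 μM E3S or E17βG for 20 s, or 0.5 μM DHEAS for 5 min, all at 37 °C. Net OATP uptake is taken as the wild-type CHO signal subtracted. Values are percent of DMSO control, mean ± SEM of one representative of three experiments.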

Data set [4] has as its system CHO. The data set is described as follows: Inhibition of OATP1B3 haplotype 1 (unknown origin) expressed in CHO cells assessed as reduction of [3H]dehydroepiandrosterone sulfate at 50 uM after 5 mins. As to conditions: Homo sapiens. Format: cell-based. The method, boiled down:
as §2

In data set [5] the test system is CHO. The data set is described as follows: Cytotoxicity against CHO cells expressing OATP1B3 haplotype 1 after 48 hrs by […] CellTiter-Glo assay. Format: functional, cell-based. As to conditions: Cricetulus griseus. The method, boiled down: as §1
Data set [6] has as its system CHO. The experiment in a line: Inhibition of OATP1B1*1b (unknown origin) expressed in CHO cells assessed as reduction of [3H]estrone-3-sulfate at 50 uM after 20 seconds. As to conditions: Homo sapiens. It is filed as cell-based. The method in brief:
as §2

For data set [7], the system named is CHO. The experiment in a line: Inhibition of OATP1B3 haplotype 1 (unknown origin) expressed in CHO cells assessed as reduction of [3H]estradiol 17beta-glucuronide at 50 uM after 20 seconds. It is filed as cell-based. As to conditions: Homo sapiens. The method in brief: as §2
In data set [8] the test system is CHO. The data set is described as follows: Induction of apoptosis in CHO cells expressing OATP1B3 haplotype 1 at 10 uM after 48 hrs using propidium iodide and FITC Annexin V staining by flow cytometry. Format: functional, Cricetulus griseus. The method, boiled down:
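Seeded at 90 000 cells/well for 24 h, then 5 mM sodium butyrate for 24 h, then 10 μM compound for 48 h. Medium and washes pooled with trypsinized cells, spun at 300g for 5 min. Stained with FITC Annexin V plus 4 μg/mL propidium iodide for 20 min in the dark, then flow cytometry. DMSO control; three independent experiments averaged.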

Data set [9] has as its system CHO. The data set is described as follows: Cytotoxicity against CHO cells expressing OATP1B1*1b after 48 hrs by […] CellTiter-Glo assay. Format: functional, cell-based. As to conditions: Cricetulus griseus. The method in brief: as §1
In data set [10] the test system is CHO. The data set is described as follows: Inhibition of OATP1B1*1b (unknown origin) expressed in CHO cells assessed as reduction of [3H]dehydroepiandrosterone sulfate at 50 uM after 5 mins. It is filed as cell-based. As to conditions: Homo sapiens. The method, boiled down:
as §2

In data set [11] the test system is CHO. The experiment in a line: Inhibition of OATP1B3 haplotype 1 (unknown origin) expressed in CHO cells assessed as reduction of [3H]estrone-3-sulfate at 50 uM after 20 seconds. As to conditions: Homo sapiens. It is filed as cell-based. The method, boiled down: as §2
The test system of data set [12] is CHO. The experiment in a line: Activation of OATP1B3 haplotype 1 (unknown origin) expressed in CHO cells assessed as increase of [3H]estradiol 17beta-glucuronide at 50 uM after 20 seconds relative to control. Format: cell-based. As to conditions: Homo sapiens. The method in brief: as §2
Data set [13] concerns the target T1, Albumin (Homo sapiens, UniProt P02768). The data set is described as follows: Binding affinity to human serum albumin at 1 uM. Format: ADME. As to conditions: isolated protein.
The target in data set [14] is T1, Albumin. The data set is described as follows: Binding affinity to human serum albumin at 10 uM. It is filed as ADME. As to conditions: isolated protein.
The test system of a further data set is Plasma. The experiment in a line: Plasma concentration in human at 1600 mg. Format: ADME, cell-free.
The subject of data set [15] is CHO. The data set is described as follows: Cytotoxicity against CHO cells expressing OATP1B1*1b after 48 hrs by […] CellTiter-Glo assay relative to wild type CHO cells. It is filed as functional, Cricetulus griseus. The method, boiled down: (§3)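 CHO cells stably expressing OATP1B1*1b or OATP1B3, and wild-type CHO, in DMEM with 10% FBS. Seeded at 1600 cells/well and cultured 24 h. Then 24 h with 5 mM sodium butyrate to induce expression, then graded compound concentrations for 48 h. Viability read by CellTiter-Glo as percent of DMSO control. IC50 from mean ± SEM of at least three independent experiments.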

Data set [16] deals with CHO. The experiment in a line: Cytotoxicity against CHO cells expressing OATP1B3 haplotype 1 after 48 hrs by […] CellTiter-Glo assay relative to wild type CHO cells. It is filed as functional, Cricetulus griseus. The method in brief:
as §3

Data set [17] concerns CHO. The experiment in a line: Cell cycle arrest in CHO cells expressing OATP1B3 haplotype 1 assessed as accumulation at G0/G1 phase at 1 uM after 48 hrs using propidium iodide and FITC Annexin V staining by flow cytometry. Format: functional, cell-based. As to conditions: Cricetulus griseus. The method in brief:
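Cells plated at 90 000/well for 24 h, held 36 h serum-free to synchronize in G0, induced 24 h with 5 mM sodium butyrate, then compound for 48 h. Fixed in 70% ice-cold ethanol at 4 °C overnight, then 40 min in PBS with 25 μg/mL RNase and 12.5 μg/mL propidium iodide. DNA content by flow cytometry; two independent experiments averaged.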
For orientation: A flow cytometer gives signals particle by particle.

Data set [18] deals with CHO. The experiment in a line: Induction of apoptosis in CHO cells expressing OATP1B3 haplotype 1 at 1 uM after 48 hrs using propidium iodide and FITC Annexin V staining by flow cytometry. It is filed as functional, Cricetulus griseus. The method, boiled down:
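Wild-type and OATP1B3 CHO cells plated at 90 000/well for 24 h, induced 24 h with 5 mM sodium butyrate, then compound 48 h (DMSO control). Medium and trypsinized cells pooled, spun 5 min at 300g, PBS-washed. Stained 20 min in the dark with FITC Annexin V and 4 μg/mL propidium iodide, then flow cytometry. Two independent experiments, values averaged.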

Data set [19] concerns CHO. The experiment in a line: Activation of OATP1B3 haplotype 1 (unknown origin) expressed in CHO cells assessed as increase at 50 uM after relative to control. As to conditions: Homo sapiens.

The term IC50 denotes the point on the concentration scale where inhibition reaches its midpoint. A low value points to greater potency.

T1 sequence (P02768 whole entry): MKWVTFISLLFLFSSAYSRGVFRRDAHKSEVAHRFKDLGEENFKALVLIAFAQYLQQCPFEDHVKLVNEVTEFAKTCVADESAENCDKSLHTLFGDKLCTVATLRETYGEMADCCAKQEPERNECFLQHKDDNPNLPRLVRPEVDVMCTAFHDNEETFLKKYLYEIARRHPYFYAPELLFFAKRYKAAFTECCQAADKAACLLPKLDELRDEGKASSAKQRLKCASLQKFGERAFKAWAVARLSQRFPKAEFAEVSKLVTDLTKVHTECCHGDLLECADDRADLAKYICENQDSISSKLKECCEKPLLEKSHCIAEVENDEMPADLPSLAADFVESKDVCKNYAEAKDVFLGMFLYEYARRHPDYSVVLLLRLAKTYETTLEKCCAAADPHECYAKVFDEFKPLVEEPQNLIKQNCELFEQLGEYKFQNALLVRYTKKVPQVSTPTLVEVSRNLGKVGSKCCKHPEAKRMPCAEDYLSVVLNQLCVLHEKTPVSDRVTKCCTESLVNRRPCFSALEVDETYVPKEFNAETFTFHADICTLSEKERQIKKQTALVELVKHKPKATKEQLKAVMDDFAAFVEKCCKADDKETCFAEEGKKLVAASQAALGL

As for `Nc1ccc(C(=O)Oc2c(-c3ccc(O)c(O)c3)oc3cc(O)cc(O)c3c2=O)cc1O`, the Activity result was “Non-toxic” in the data set on CHO [1] and 70% with CHO [8]. Moreover, the outcome in the data set on CHO [2] and in the data set with CHO [9] was inactive. Moreover, the inhibition entry in the data set on CHO [3], in the data set with CHO [4], in the data set on CHO [6], in the data set on CHO [7], in the data set with CHO [10] and with CHO [11] was “Active” each time. Moreover, inhibition with CHO [5] was half-maximal at 4.1 µM (IC50).
For `NCCCOc1cc(-c2oc3cc(O)cc(O)c3c(=O)c2O)ccc1O`, the Activity result in the data set on CHO [1] was “Non-toxic”. Besides, the inhibition entry in the data set with CHO [4], in the data set on CHO [7] and in the data set with CHO [11] was “Active” throughout. The result with CHO [5] and in the data set with CHO [9] was inactive.
On to `CCCOc1cc(O)cc2oc(-c3ccc(O)c(O)c3)c(O)c(=O)c12`, for which the IC50 in the data set on CHO [1] was 111 µM; in the data set with CHO [5] it was 11.8 µM; with CHO [9] it was 42.6 µM. Moreover, the inhibition result in the data set with CHO [3], in the data set with CHO [4], with CHO [6] and with CHO [10] was “Active” in each case. The fold change (FC) in the data set with CHO [12] came to 3.
Consider `O=C(O[C@@H]1Cc2c(O)cc(O)cc2O[C@@H]1c1cc(O)c(O)c(O)c1)c1cc(O)c(O)c(O)c1` [EPIGALOCATECHIN GALLATE], for which the IC50 is 271 µM with CHO [1], 3.2 µM in the data set on CHO [5] and 7.7 µM in the data set with CHO [9]. For the same compound, the figures for the Activity on Albumin [13], at Albumin [14] and in the data set on CHO [18] were 99%, 85% and 15%, respectively. Also, the concentration in the data set on Plasma came out at 11.3 µM. Moreover, the “fold change (FC)” value in the data set with CHO [15] was found to be 35; in the data set on CHO [16], 85. In the data set with CHO [17], the outcome was Active.
`O=C(Oc1cc(-c2oc3cc(O)cc(O)c3c(=O)c2O)ccc1O)c1cc(O)c(O)c(O)c1`: the Activity result in the data set with CHO [1] is recorded as “Non-toxic”. Also, the inhibition result in the data set with CHO [3], with CHO [4], with CHO [6], with CHO [7], in the data set with CHO [10] and in the data set with CHO [11] was “Active” in each case. The values for the IC50 in the data set on CHO [5] and in the data set with CHO [9] were 6.8 µM and 7.9 µM, respectively.
For the compound `O=C(Oc1c(-c2ccc(O)c(O)c2)oc2cc(O)cc(O)c2c1=O)c1cc(O)c(O)c(O)c1`, the Activity entry in the data set on CHO [1] is “Non-toxic”; in the data set on CHO [8], 32%. Also, in the data set with CHO [2], the outcome was inactive. Also, the inhibition result with CHO [3], in the data set with CHO [4], in the data set with CHO [6], in the data set with CHO [7], in the data set on CHO [10] and in the data set with CHO [11] was “Active” each time. The IC50 in the data set on CHO [5] was 3.8 µM; in the data set with CHO [9], 3.5 µM.
Take `Nc1cc(C(=O)Oc2c(-c3ccc(O)c(O)c3)oc3cc(O)cc(O)c3c2=O)ccc1O`: the Activity result in the data set with CHO [1] is reported as “Non-toxic”. Further, the outcome with CHO [5] and with CHO [9] was inactive. Moreover, the result in the data set on CHO [19] was Active.
